Results from ChEMBL document CHEMBL1144718, “Novel 3-aroylpyrazolo[5,1-c][1,2,4]benzotriazine 5-oxides 8-substituted, ligands at GABAA/benzodiazepine receptor complex: synthesis, pharmacological and molecular modeling studies” (Bioorg Med Chem, 2008).
The source made the active and inactive calls. The rule behind the calls is not given here.

How the values were obtained:
[1] = Displacement of [3H]flumazenil from GABAA/BzR complex in bovine cerebral cortex membrane; type: cell membranes, Bos taurus
How it was run: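 Bovine cerebral cortex membranes in 50 mM Tris-citrate pH 7.4 incubated with [3H]Ro15-1788 (1–2 nM) for 1 h at 4 °C to equilibrium; nonspecific binding with 10^-5 M diazepam; DMSO ≤1%. Ki from ≥6 concentrations (10^-9–10^-5 M) by curve fitting and Cheng–Prusoff; percent inhibition at 10 µM; five determinations, triplicate.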

[2] = tested on: Mus musculus; experiment: Sedative activity in CD1 albino mouse assessed as reduction of spontaneous motility at 30 mg/kg, po after 30 mins by hole-board test; type: functional, organism-based; design: dose 30 mg/kg
How it was run: (§1)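 Hole-board: male CD-1 mice given compound po (1% CMC) and placed individually on the board 30 min later, free to explore panel and holes for 5 min; spontaneous motility and exploration (panel and hole movements) scored.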

[3] = tested on: Mus musculus; experiment: Anxiolytic effect in CD1 albino mouse at 10 mg/kg, po after 30 mins by light-dark box test; type: functional, organism-based; design: dose 10 mg/kg
How it was run: (§2)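 Male CD-1 mice (22–24 g); test agent po in 1% CMC, 30 min before a light/dark box session; time (s) spent in the illuminated compartment measured. Means ± SEM of 14–21 mice.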

[4] = tested on: Mus musculus; experiment: Anticonvulsant activity against pentylenetetrazole-induced seizure in CD1 Albino mouse assessed as shock latency at 30 mg/kg, po after 30 mins; type: functional
How it was run: (§3)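 Male CD-1 mice (22–24 g), compound suspended in 1% CMC (sonicated) given po in 10 ml/kg; 30 min later PTZ 90 mg/kg sc (in saline). Latency (s) to shock and to convulsions recorded; clonic generalized convulsions counted over 30 min.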

[5] = tested on: Mus musculus; experiment: Increase in learning and memory performance in CD1 albino mouse at 10 mg/kg, po after 24 hrs by passive avoidance test; type: functional, organism-based; design: dose 10 mg/kg
How it was run: (§4)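 Passive avoidance in male CD-1 mice treated po 30 min before training; retention tested 24 h later. Latency to enter the dark compartment measured, maximum 60 s (training) and 180 s (retention). Means ± SEM of 15–18 mice.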

[6] = tested on: Mus musculus; experiment: Anticonvulsant activity against pentylenetetrazole-induced seizure in CD1 Albino mouse assessed as shock latency at 10 mg/kg, po after 30 mins; type: functional; how it was run: as §3
[7] = tested on: Mus musculus; experiment: Sedative activity in CD1 albino mouse assessed as reduction of explorative activity at 3 mg/kg, po after 30 mins by hole-board test; type: functional, organism-based; design: dose 3 mg/kg; how it was run: as §1
[8] = tested on: Mus musculus; experiment: Anticonvulsant activity against pentylenetetrazole-induced seizure in CD1 Albino mouse assessed as shock latency at 3 mg/kg, po after 30 mins; type: functional; how it was run: as §3
[9] = species on record: Mus musculus; experiment: Reversal of anxiolytic effect in CD1 albino mouse by light-dark box test in presence of flumazenil; type: functional, organism-based
How it was run: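 Light/dark box in male CD-1 mice: compound po (1% CMC) 30 min before test, with flumazenil given ip at […] in saline; time (s) in illuminated compartment recorded. Means ± SEM of 14–21 mice.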

[10] = tested on: Mus musculus; experiment: Anticonvulsant activity against pentylenetetrazole-induced seizure in CD1 Albino mouse assessed as convulsant latency at 30 mg/kg, po after 30 mins; type: functional; how it was run: as §3
[11] = tested on: Mus musculus; experiment: Effect on motor coordination in CD1 Albino mouse assessed as number of falls in 30 secs at 30 mg/kg, po after 30 mins by rotarod test relative to control; type: functional
How it was run: (§5)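 Rota-rod at 16 rpm in male CD-1 mice after po dosing in 1% CMC; number of falls in 30 s counted at 15, 30, 45 and 60 min post-administration.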

[12] = tested on: Mus musculus; experiment: Anticonvulsant activity against pentylenetetrazole-induced seizure in CD1 Albino mouse assessed as convulsant latency at 3 mg/kg, po after 30 mins; type: functional; how it was run: as §3
[13] = tested on: Mus musculus; experiment: Sedative activity in CD1 albino mouse assessed as reduction of spontaneous motility at 3 mg/kg, po after 30 mins by hole-board test; type: functional, organism-based; design: dose 3 mg/kg; how it was run: as §1
[14] = tested on: Mus musculus; experiment: Effect on ethanol-induced sleeping time in CD1 Albino mouse assessed as increase in duration of loss of righting reflex at 10 mg/kg, po after 30 mins; type: functional, organism-based; design: dose 10 mg/kg
How it was run: (§6)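 Male CD-1 mice dosed po (1% CMC suspension); ethanol 4 g/kg ip given 30 min after the compound. Sleep time taken as duration of loss of righting reflex, end-point 150 min.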

[15] = tested on: Mus musculus; experiment: Effect on motor coordination in CD1 Albino mouse assessed as number of falls in 30 secs at 3 mg/kg, po after 30 mins by rotarod test; type: functional; how it was run: as §5
[16] = tested on: Mus musculus; experiment: Anxiolytic effect in CD1 albino mouse at 3 mg/kg, po after 30 mins by light-dark box test; type: functional, organism-based; design: dose 3 mg/kg; how it was run: as §2
[17] = tested on: Mus musculus; experiment: Effect on ethanol-induced sleeping time in CD1 Albino mouse assessed as increase in duration of loss of righting reflex at 30 mg/kg, po after 30 mins; type: functional, organism-based; design: dose 30 mg/kg; how it was run: as §6
[18] = tested on: Mus musculus; experiment: Sedative activity in CD1 albino mouse assessed as reduction of explorative activity at 30 mg/kg, po after 30 mins by hole-board test; type: functional, organism-based; design: dose 30 mg/kg; how it was run: as §1
[19] = tested on: Mus musculus; experiment: Sedative activity in CD1 albino mouse assessed as reduction of explorative activity at 10 mg/kg, po after 30 mins by hole-board test; type: functional, organism-based; design: dose 10 mg/kg; how it was run: as §1
[20] = tested on: Mus musculus; experiment: Effect on motor coordination in CD1 Albino mouse assessed as number of falls in 30 secs at 10 mg/kg, po after 30 mins by rotarod test relative to control; type: functional; how it was run: as §5
[21] = tested on: Mus musculus; experiment: Sedative activity in CD1 albino mouse assessed as reduction of spontaneous motility at 10 mg/kg, po after 30 mins by hole-board test; type: functional, organism-based; design: dose 10 mg/kg; how it was run: as §1
[22] = tested on: Mus musculus; experiment: Effect on ethanol-induced sleeping time in CD1 Albino mouse assessed as increase in duration of loss of righting reflex at 3 mg/kg, po after 30 mins; type: functional, organism-based; design: dose 3 mg/kg; how it was run: as §6
[23] = tested on: Mus musculus; experiment: Increase in learning and memory performance in CD1 albino mouse at 3 mg/kg, po after 24 hrs by passive avoidance test; type: functional, organism-based; design: dose 3 mg/kg; how it was run: as §4
[24] = tested on: Mus musculus; experiment: Anticonvulsant activity against pentylenetetrazole-induced seizure in CD1 Albino mouse assessed as convulsant latency at 10 mg/kg, po after 30 mins; type: functional; how it was run: as §3
[25] = tested on: Mus musculus; experiment: Anticonvulsant activity against pentylenetetrazole-induced seizure in CD1 Albino mouse assessed as convulsant latency at 1 mg/kg, ip after 20 mins; type: functional, organism-based; design: dose 1 mg/kg
How it was run: (§7)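 In male CD-1 mice (22–24 g), drug in saline was given ip at 10 ml/kg; the test ran 20 min later. PTZ 90 mg/kg sc was the convulsant. Latency (s) to shock and to convulsions was scored, and clonic generalized convulsions were counted over 30 min. Significance was set at P < 0.05 versus controls.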

[26] = tested on: Mus musculus; experiment: Anticonvulsant activity against pentylenetetrazole-induced seizure in CD1 Albino mouse assessed as shock latency at 1 mg/kg, ip after 20 mins; type: functional, organism-based; design: dose 1 mg/kg; how it was run: as §7
[27] = tested on: Mus musculus; experiment: Sedative activity in CD1 albino mouse assessed as reduction of spontaneous motility at 3 mg/kg, ip after 20 mins by hole-board test; type: functional, organism-based; design: dose 3 mg/kg
How it was run: (§8)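 Hole-board test in male CD-1 mice (22–24 g) after an ip dose in saline (10 ml/kg). Each mouse explored the panel and holes alone for 5 min. Spontaneous motility was scored as panel movements and curiosity as exploration of the holes.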

[28] = tested on: Mus musculus; experiment: Sedative activity in CD1 albino mouse assessed as reduction of curiosity at 3 mg/kg, ip after 20 mins by hole-board test; type: functional, organism-based; design: dose 3 mg/kg; how it was run: as §8
[29] = tested on: Mus musculus; experiment: Amnesic activity in CD1 albino mouse at 1 mg/kg, ip; type: functional, organism-based; design: dose 1 mg/kg
How it was run: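 Male CD-1 mice (22–24 g) given drug ip in 0.9% saline at 10 ml/kg. Passive-avoidance training followed treatment, and retention was tested 24 h later. Read-out was latency to enter the dark compartment in both sessions, capped at 60 s (training) and 180 s (retention). Means ± SEM of 15–18 mice.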

[30] = tested on: Mus musculus; experiment: Sedative activity in CD1 albino mouse assessed as reduction of curiosity at 3 mg/kg, po after 30 mins by hole-board test; type: functional, organism-based; design: dose 3 mg/kg; how it was run: as §1
[31] = tested on: Mus musculus; experiment: Sedative activity in CD1 albino mouse assessed as reduction of curiosity at 30 mg/kg, po after 30 mins by hole-board test; type: functional, organism-based; design: dose 30 mg/kg; how it was run: as §1

CC(=O)c1cnn2c1n[n+]([O-])c1ccc(Oc3ccccc3)cc12
Ki [1]: 53 nM

CCOc1ccc2c(c1)n1ncc(C(=O)c3cccnc3)c1n[n+]2[O-]
Ki [1]: 2000 nM

O=C(c1ccco1)c1cnn2c1n[n+]([O-])c1ccc(Oc3ccccc3)cc12
Ki [1]: 7 nM

CCOc1ccc2c(c1)n1ncc(C(=O)c3ccc(OC)cc3)c1n[n+]2[O-]
Ki [1]: 919 nM

O=C(c1ccc[nH]1)c1cnn2c1n[n+]([O-])c1ccc(Cl)cc12
Activity [2]: Active | Activity [3]: Active | Activity [4]: 329.6 s | Activity [5]: Active | Ki [1]: 4 nM | Activity [6]: 264.7 s | Activity [7]: inactive | Activity [8]: 297.5 s | Activity [9]: inactive | Activity [10]: 535.2 s | Activity [11]: 0.8 count | Activity [12]: 498.8 s | Activity [13]: inactive | Activity [14]: Active | Activity [15]: 0.6 count | Activity [16]: inactive | Activity [17]: Active | Activity [18]: Active | Activity [19]: inactive | Activity [20]: 1.2 count | Activity [21]: inactive | Activity [22]: Active | Activity [23]: Active | Activity [24]: 647.8 s

CN1C(=O)CN=C(c2ccccc2)c2cc(Cl)ccc21 [DIAZEPAM]
Activity [25]: inactive | Ki [1]: 10 nM | Activity [26]: inactive | Activity [27]: Active | Activity [28]: Active | Activity [29]: Active

Cn1cccc1C(=O)c1cnn2c1n[n+]([O-])c1ccc(Cl)cc12
Ki [1]: 5200 nM

O=C(c1ccco1)c1cnn2c1n[n+]([O-])c1ccc(OCc3ccccc3)cc12
Ki [1]: 1.4 nM

O=C(c1ccc2c(c1)OCO2)c1cnn2c1n[n+]([O-])c1ccc(Cl)cc12
Ki [1]: 2900 nM

O=C(c1ccco1)c1cnn2c1n[n+]([O-])c1ccc(Cl)cc12
Ki [1]: 72 nM

O=C(c1ccsc1)c1cnn2c1n[n+]([O-])c1ccc(Cl)cc12
Ki [1]: 121 nM

O=C(c1cccs1)c1cnn2c1n[n+]([O-])c1ccc(OCc3ccccc3)cc12
Ki [1]: 2.7 nM

CCOc1ccc2c(c1)n1ncc(C(=O)c3ccco3)c1n[n+]2[O-]
Ki [1]: 28 nM | Activity [11]: 0.6 count | Activity [12]: 328.5 s | Activity [30]: Active | Activity [15]: 0.6 count | Activity [20]: 0.8 count | Activity [31]: Active | Activity [24]: 488.2 s

O=C(c1cccnc1)c1cnn2c1n[n+]([O-])c1ccc(Cl)cc12
Ki [1]: 2400 nM

O=C(c1ccc[nH]1)c1cnn2c1nnc1ccc(Cl)cc12
Ki [1]: 1940 nM
